SR-BI DiI-HDL act: activators of SR-BI mediated HDL lipid uptake; CHO ldlA[mSR-BI] cells, DiI-HDL uptake fluorescence, 3 h; 100 = double the neutral-control signal; activation, % at 12.5 µM; 320,000 compounds, 0.096% hits; AID 504775;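 active means mean replicate activation of at least 60% and every replicate at or above 60%; inconclusive means mean or all-replicate condition met, but not both; inactive means mean below 60% and not all replicates reaching 60%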;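 further: 0% = median plate neutral-control signal and 100% = twice that signal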
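Test system: SR-BI-overexpressing, LDLR-lacking CHO cells. Measured by: DiI fluorescence, bottom read. Medium: Ham's F12 with 0.5% BSA, HEPES 25 mM, pH 7.4. Timing: 3 h uptake period with compound, 37 °C.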
SR-BI DiI inh: blocks mouse SR-BI lipid uptake from DiI-HDL | AID 488896 | ldlA[mSR-BI] CHO cells, DiI-HDL uptake fluorescence, 3 h | 320,000 compounds, 0.96% hits | inhibition, % at 12.5 µM;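 active means mean replicate inhibition of at least 70% and a set share of replicates each scoring 70 or more; inconclusive means meets just one of the two criteria; inactive means fails both criteria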;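 further: 0% = median of neutral control wells and 100% = median of positive control wells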
Target sequence (Q61009 whole entry, looked up): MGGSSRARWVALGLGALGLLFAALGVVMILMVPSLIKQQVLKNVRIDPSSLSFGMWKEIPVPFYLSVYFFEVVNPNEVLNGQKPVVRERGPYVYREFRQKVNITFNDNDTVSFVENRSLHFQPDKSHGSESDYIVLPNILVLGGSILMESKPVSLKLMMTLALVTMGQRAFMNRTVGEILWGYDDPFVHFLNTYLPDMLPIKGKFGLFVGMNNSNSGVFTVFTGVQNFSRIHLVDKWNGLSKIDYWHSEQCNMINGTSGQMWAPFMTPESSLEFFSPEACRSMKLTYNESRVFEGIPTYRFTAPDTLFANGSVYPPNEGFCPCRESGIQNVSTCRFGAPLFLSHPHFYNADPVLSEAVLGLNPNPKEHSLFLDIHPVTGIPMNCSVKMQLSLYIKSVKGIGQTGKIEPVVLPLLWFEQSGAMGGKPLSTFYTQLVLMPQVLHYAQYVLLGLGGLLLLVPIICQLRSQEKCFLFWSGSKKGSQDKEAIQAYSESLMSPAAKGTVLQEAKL
MITF act: MITF TRPM1 promoter activation in melanoma cells. SK-MEL-5 TRPM1-promoter luciferase, 24 h; % of positive control, neutral wells = 0. activation, % at 12.5 µM. 300,000 compounds, 0.75% hits. AID 588334;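 active means mean activation of at least 80% with every replicate also reaching 80%; inconclusive means mean reaches 80% but some replicate falls short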;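 further: 0% = neutral control wells and 100% = parthenolide positive control wells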
Wnt bcat act: Wnt/beta-catenin pathway activation. Wnt/beta-catenin reporter cell assay, activator, plate reader. activation, % at 9.35 µM. 300,000 compounds, 1.2% hits. AID 743398; in the data active means activation above about 30%, passing the limit was not always enough; inconclusive means no clear call, values can overlap the other calls;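 further: 0% = neutral control wells and 100% = positive control wells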
HSF-1 act: increases HSF-1 driven luciferase reporter signal; activation, % at 9 µM; NIH3T3-HGL HSF-1 luciferase reporter, MG132, 8 h; 100% = twice DMSO control signal; 300,000 compounds, 1.7% hits;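 active means mean replicate activation of at least 50% with a set share of replicates each reaching 50%; inconclusive means only one of those two conditions met; inactive means mean below 50% and too few replicates reaching it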;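 further: 0% = median of the neutral control wells and 100% = twice that signal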
* marks the source's active call; other numbers are inactive results; ? = inconclusive; . = no result given. Compounds with a hit are over-represented: about 3.6% of the library has one in this group of screens.

SMILES | SR-BI DiI-HDL act | SR-BI DiI inh | MITF act | Wnt bcat act | HSF-1 act
C=CCn1c(O)c(N=NC(=O)OC(C)(C)C)c2ccccc21 | 7 | -7 | 8 | . | -11
COc1ccc(C2=NN(C(=O)c3ccco3)C(c3ccco3)C2)cc1OC (configuration not stated) | -25 | 25 | -36 | 11 | 62*
COc1ccc(NC(=S)Nc2ccccn2)c(OC)c1 | -20 | 20 | . | 55* | 38
Cc1cc(/C=C(/C#N)c2cccc(F)c2)c(C)n1-c1cccnc1 | -48 | 48 | 88* | 1 | .
CN1CCN(C(=O)C[C@@H]2CC[C@@H]3[C@H](COC[C@@H](O)CN3Cc3cccc(Cl)c3)O2)CC1 | . | . | . | -1 | .
Nc1ccc(C2=Nc3cccc4cccc(c34)N2)cc1 | 29 | -29 | -6 | -13 | 73*
Cc1ccc(S(=O)(=O)N2C[C@H]3n4c(=O)ccc(=O)n4C[C@H](OC(=O)NCC4CCCCC4)[C@@]3(O)C2)cc1 | . | . | . | 0 | .
CC1=C(Sc2ccccn2)C(=O)NC(C)(C)C1 | 25 | -25 | . | -1 | -9
CCOc1ccccc1C(=O)Nc1cccc(-c2ccc(N3CCOCC3)nn2)c1 | -56 | 56 | 111* | ? | 38
Cc1ccc(C)c(NC(=O)C2(C)CC3c4ccccc4C2c2ccccc23)c1 (configuration not stated) | . | . | -10 | . | .
Cc1cc(C(=O)CCC(=O)N(C)CC2COc3ccccc3O2)c(C)s1 (configuration not stated) | . | . | . | 0 | .
O=C(NCCOc1ccccc1F)c1ccc2c(=O)n3c(nc2c1)CCC3 | . | 18 | 44 | 46* | .
CCn1c(SCC(=O)c2ccc(Cl)cc2)nnc1C(C)C | -19 | 19 | 64 | 36* | 145*
COc1ccc(N=C2C(=Nc3ccc(OC)cc3)N(c3ccc(N(C)C)cc3)C(=S)N2c2ccc(OC)cc2)cc1 | -6 | 6 | 9 | -1 | 63*
CC(=O)Nc1cc2nn(-c3ccccc3)nc2cc1Cl | -3 | 3 | 30 | 55* | 46
COc1ccc(C)cc1NC(=O)COC(=O)Cc1c[nH]c2ccccc12 | . | . | . | -3 | .
COC(=O)c1nccnc1N | -4 | 4 | 10 | 1 | .
COc1ccccc1NC(=S)N=Nc1c(O)[nH]c2ccc(Br)cc12 | -46 | 46 | -20 | -12 | 86*
CCOc1ccc(CCNC(=O)COC(=O)/C=C/c2cccc(OC)c2)cc1OCC | 0 | 0 | 12 | -2 | 0
CCOc1ccc(S(=O)(=O)NCCC(=O)N2CCN(C(C)=O)CC2)cc1 | . | . | . | -1 | .
CC(=O)n1cc(N(C(=O)CCl)c2ccc([N+](=O)[O-])cc2)c2ccccc21 | 2 | -2 | . | 3 | 75*
OCCC1CN(Cc2nc(-c3ccccc3)cs2)CCN1Cc1ccc(F)cc1 (configuration not stated) | -9 | 13 | -8 | -3 | 28
c1cncc(-c2nc(-c3ccc4c(c3)OCO4)cs2)c1 | -10 | 10 | 85* | 32* | 36
Cc1cc(NC(=O)c2sccc2C)n(-c2nc3ccccc3[nH]2)n1 | -78 | 78* | -1 | 0 | -25
CC(C)(C)CC(=O)Nc1nnc(-c2cccs2)s1 | -2 | 2 | 44 | 52* | 48
SMILES | SR-BI DiI-HDL act | SR-BI DiI inh | MITF act | Wnt bcat act | HSF-1 act
O=c1cccc2n1Cc1cc3ccccc3nc1-2 | 18 | -18 | 40 | 39* | 40
COCCNC(=O)C1(C)CCCN(C(=O)c2ccc(C(=O)OC)cc2)C1 (configuration not stated) | . | . | . | 1 | .
CN1C(=O)CC(C(=O)Nc2ccccc2F)SC1=Nc1ccc2c(c1)OCO2 (configuration not stated) | -73 | 73* | -1 | 2 | -9
Cc1ccc(NC(=S)Nc2cc(C)on2)cc1 | . | . | . | 49* | ?
O=C(CCN1C(=O)/C(=C/c2cccs2)SC1=S)Nc1ccccc1O | . | . | -9 | -1 | 69*
CCC(C)(C)n1nnnc1C(c1cc2cc(C)cc(C)c2[nH]c1=O)N1CCCC1 (configuration not stated) | 6 | -6 | -4 | . | .
C=CCn1cc(/C=N/Nc2nc3ccccc3[nH]2)c2ccccc21 | -39 | 39 | 54 | 53* | 268*
Cc1cc2c(cc1C)-c1nnnn1C(N1CCC(Cc3ccccc3)CC1)C(=O)N2 (configuration not stated) | . | . | . | 0 | .
CN(C(=O)c1cccc(NC(=O)Cc2ccc(NC(=O)C3CCCN(C(=O)C4CCC4)C3)cc2)c1)C1CCCCC1 (configuration not stated) | -88 | 88* | -13 | -3 | .
Cn1c(NC(=S)Nc2ccccc2)nc2ccccc21 | 14 | -14 | 5 | 41* | 77*
COc1ccccc1-c1nnc(-c2ccc(N3CCOCC3)cc2)o1 | -6 | 6 | 74 | . | 59*
O=C(COc1ccc(C(=O)c2ccccc2)cc1)NC1CCCCCC1 | 26 | -26 | -8 | 49* | -12
COc1cccc(N/C=C/c2onc(C)c2[N+](=O)[O-])c1 | 9 | -9 | 60 | 26 | 66*
CCc1ccc2c(c1)C(c1ccc([N+](=O)[O-])cc1)=NNC(c1ccc(C)cc1)=N2 | -75 | 75* | 17 | 1 | 24
O=C(Nc1nc(-c2ccncc2)cs1)c1ccc(S(=O)(=O)N2CCOCC2)cc1 | 1 | -1 | -14 | -7 | -3
O=C(NC1C(=O)NNC1c1ccccc1)c1ccccc1 (configuration not stated) | 8 | -8 | 24 | . | 168*
O=C(Nc1nncs1)C1COc2ccccc2O1 (configuration not stated) | 37 | -37 | 2 | . | -1
Cc1c(CC(=O)N[C@H](C(=O)O)C(C)C)c(=O)oc2cc3c(cc12)CCC(C)(C)O3 | -5 | 5 | 60 | 35* | 17
COC(=O)C(C(=O)OC)[C@@H]1C=C[C@H](C[N+](=O)[O-])N(C(C)=O)C1 | 0 | 0 | 1 | -1 | .
O=C1C(C=Nc2ccccc2O)=C(O)c2ccccc21 | -52 | 52 | 16 | 36* | 36
OC(c1ccc2ccccc2c1)c1ncc(-c2ccc(C(F)(F)F)cc2)[nH]1 (configuration not stated) | . | . | . | -3 | .
COc1ccc(C(=O)CC(=O)C(=O)Nc2ccccc2)cc1 | 29 | -29 | 3 | 4 | 27
OCCNCc1ccc(OCc2ccc(Cl)cc2Cl)cc1 | 18 | -18 | 24 | 34* | 26
COc1cccc(OC)c1C(=O)N1CCN(Cc2ccccc2C)CC1 | 67* | -67 | . | -3 | -37
CCOC(=O)[C@]12CCCC=C1N(Cc1ccccc1)C(=O)[C@H](CC(=O)NCc1cccc3ccccc13)C2 | . | . | . | -4 | .
SMILES | SR-BI DiI-HDL act | SR-BI DiI inh | MITF act | Wnt bcat act | HSF-1 act
COc1ccccc1CCC(=O)OCC(=O)Nc1c(Br)cc(C)cc1Br | . | . | 0 | -1 | 61*
CCOc1cc(/C=N/O)cc(Br)c1OCC | -8 | 8 | -8 | -5 | 8
CC(/C=N/NC(=O)c1cccs1)=C\c1ccco1 | -1 | 1 | 72 | 39* | 8
COC(=O)C1OCOC2C(C(=O)OC)OCOC12 (configuration not stated) | 20 | -20 | 3 | 0 | .
COc1ccccc1NC(=O)c1ccc2[nH]c(C)c(C)c2c1 | -81 | 81* | 28 | 40* | 47
CCN=C1NC(c2ccc(Cl)cc2)C(C(=O)OC)=C(C)N1Cc1cccc(C(F)(F)F)c1 (configuration not stated) | . | . | . | -1 | .
